Measured values reported in ChEMBL document CHEMBL4184191, “Immunoproteasome inhibition and bioactivity of thiasyrbactins” (2018).
Activity calls are given as the source filed them. The calls are words filed in the database; no cut-off is given here.

Columns and labels:
SK-N-SH [1] = experiment: Cytotoxicity against human SK-N-SH cells assessed as reduction in cell viability after 24 hrs […]; type: functional, cell-based
[2] = target: T1, Proteasome Macropain subunit MB1 (Homo sapiens) (UniProt P28074); experiment: Inhibition of 20s constitutive proteasome chymotrypsin-like activity in human erythrocytes using Suc-LLVY-Glo as substrate pretreated for 2 hrs followed by substrate addition measured after 10 mins by luminescence assay; type: cell-based
T1 sequence (whole entry): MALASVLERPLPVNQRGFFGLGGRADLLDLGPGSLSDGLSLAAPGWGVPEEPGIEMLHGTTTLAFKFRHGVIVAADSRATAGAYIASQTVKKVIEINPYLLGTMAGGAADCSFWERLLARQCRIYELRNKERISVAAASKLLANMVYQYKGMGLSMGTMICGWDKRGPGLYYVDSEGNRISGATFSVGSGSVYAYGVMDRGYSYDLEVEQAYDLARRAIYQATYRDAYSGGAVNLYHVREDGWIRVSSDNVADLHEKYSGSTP
In short: (§1)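 Purified human 20S proteasome was used: constitutive enzyme from erythrocytes, immunoproteasome from PBMCs, each at 2.2 ng/µl. It was preincubated with inhibitor (0 to 10 µM) in 10 mM HEPES pH 7.3 for 2 h at 37 °C. An equal volume of luminogenic substrate was then added ([…], […], Suc-LLVY-Glo for β5), and luminescence was read 10 min later. Runs were in triplicate, and Ki-50 values were fitted and averaged.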

[3] = target: T1, Proteasome Macropain subunit MB1 (Homo sapiens); experiment: Inhibition of immunoproteasome chymotrypsin-like activity in human […] using Suc-LLVY-Glo as substrate pretreated for 2 hrs followed by substrate addition measured after 10 mins by luminescence assay; type: cell-based; in short: as §1
[4] = target: Proteasome Macropain subunit (Homo sapiens) (UniProt P49721); experiment: Inhibition of 20s constitutive proteasome trypsin-like activity in human erythrocytes using […] as substrate pretreated for 2 hrs followed by substrate addition measured after 10 mins by luminescence assay; type: cell-based; in short: as §1
Sequence of Proteasome Macropain subunit (Homo sapiens) (P49721 whole entry): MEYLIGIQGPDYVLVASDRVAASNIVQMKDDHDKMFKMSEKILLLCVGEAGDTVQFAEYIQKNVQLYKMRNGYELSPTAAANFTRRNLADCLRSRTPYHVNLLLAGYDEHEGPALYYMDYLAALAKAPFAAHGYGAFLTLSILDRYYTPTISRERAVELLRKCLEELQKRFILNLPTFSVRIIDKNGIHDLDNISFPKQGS

[5] = target: T2, Proteasome component C5 (Homo sapiens) (UniProt P20618); experiment: Inhibition of 20s constitutive proteasome caspase-like activity in human erythrocytes using […] as substrate pretreated for 2 hrs followed by substrate addition measured after 10 mins by luminescence assay; type: cell-based; in short: as §1
T2 sequence (whole entry): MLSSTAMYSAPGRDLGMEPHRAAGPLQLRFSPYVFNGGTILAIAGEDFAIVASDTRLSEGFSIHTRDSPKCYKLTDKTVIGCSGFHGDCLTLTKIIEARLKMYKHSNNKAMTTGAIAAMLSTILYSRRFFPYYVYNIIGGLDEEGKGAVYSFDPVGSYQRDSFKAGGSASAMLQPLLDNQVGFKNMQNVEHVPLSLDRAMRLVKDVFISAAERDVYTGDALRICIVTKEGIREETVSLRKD

[6] = target: Proteasome Macropain subunit (Homo sapiens) (UniProt P49721); experiment: Inhibition of immunoproteasome trypsin-like activity in human […] using […] as substrate pretreated for 2 hrs followed by substrate addition measured after 10 mins by luminescence assay; type: cell-based; in short: as §1
Homo sapiens [7] = species: Homo sapiens; experiment: Cytotoxicity against human SK-N-BE(2)C cells assessed as reduction in cell viability after 24 hrs […]; type: functional, cell-based
Homo sapiens [8] = species: Homo sapiens; experiment: Cytotoxicity against human MYCN2 cells assessed as reduction in cell viability after 24 hrs […]; type: functional, cell-based
[9] = target: T2, Proteasome component C5 (Homo sapiens); experiment: Inhibition of immunoproteasome caspase-like activity in human […] using […] as substrate pretreated for 2 hrs followed by substrate addition measured after 10 mins by luminescence assay; type: cell-based; in short: as §1
Homo sapiens [10] = species: Homo sapiens; experiment: Cytotoxicity against human MYCN2 cells assessed as reduction in cell viability at 0.1 to 1 uM after 24 hrs by […] assay; type: functional, cell-based
In short: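 Human neuroblastoma cells were plated overnight in RPMI with 10% heat-inactivated FBS, penicillin (100 U/ml) and streptomycin (100 µg/ml), at 37 C and 5% CO₂. They were exposed to inhibitor at 0.01, 0.1 and 1 µM for 24 h. Viability was read with MTS reagent as absorbance at 490 nm. Two independent experiments were run, each in triplicate wells (n=6), and results are expressed relative to untreated control cells.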

SK-N-SH [11] = experiment: Cytotoxicity against human SK-N-SH cells assessed as reduction in cell viability at 0.1 to 1 uM after 24 hrs […]; type: functional, cell-based
SK-N-SH [12] = experiment: Cytotoxicity against human SK-N-SH cells assessed as reduction in cell viability at 0.01 to 1 uM after 24 hrs […]; type: functional
[13] = Cytotoxicity against human MYCN2 cells assessed as reduction in cell viability at 0.01 to 1 uM after 24 hrs […]; type: functional
[14] = target: T1, Proteasome Macropain subunit MB1 (Homo sapiens); experiment: Stimulation of immunoproteasome chymotrypsin-like activity in human […] at 1 uM using Suc-LLVY-Glo as substrate pretreated for 2 hrs followed by substrate addition measured after 10 mins by luminescence assay; type: cell-based

Compound	Activity (SK-N-SH [1])	inhibition [2]	inhibition [3]	inhibition [4]	inhibition [5]	inhibition [6]	Activity (Homo sapiens [7])	Activity (Homo sapiens [8])	inhibition [9]	Ki50 [3] [µM]	Activity (Homo sapiens [10])	Ki50 [5] [µM]	Activity (SK-N-SH [11])	Ki50 [9] [µM]	Activity (SK-N-SH [12])	Activity [13]	Ki50 [4] [µM]	Ki50 [6] [µM]	Activity [14]
C[C@H]1/C=C/C(=O)NCCSC[C@H](NC(=O)c2cnccn2)C(=O)N1	inactive	inactive	inactive	inactive	inactive	inactive	inactive	inactive	inactive										
C[C@H]1/C=C/C(=O)NCC[S+]([O-])C[C@H](NC(=O)c2cnccn2)C(=O)N1 (some centres undefined)	inactive	inactive	inactive	inactive	inactive	inactive	inactive	inactive	inactive										
CC(C)C[C@H](NC(=O)[C@H](Cc1ccccc1)NC(=O)c1cnccn1)B(O)O										0.01	Active	0.02	Active	0.03					
COc1ccc(C[C@H](NC(=O)[C@H](C)NC(=O)CN2CCOCC2)C(=O)N[C@@H](Cc2ccccc2)C(=O)[C@]2(C)CO2)cc1										0.11		2.07		1.32					
CCCCCCCCCCCCNC(=O)N[C@H](C(=O)N[C@H]1CSCCNC(=O)/C=C/[C@H](C)NC1=O)C(C)C										> 10		> 10		> 10	30 - 50%	30 - 50%	1.76	1.39	
CCCCCCCCCCCCNC(=O)N[C@H](C(=O)N[C@H]1C[S+]([O-])CCNC(=O)/C=C/[C@H](C)NC1=O)C(C)C (some centres undefined)	inactive	inactive	inactive	inactive	inactive	inactive	inactive	inactive	inactive										
CC(C)[C@H](NC(=O)c1cnccn1)C(=O)N[C@H]1CSCCNC(=O)/C=C/[C@H](C)NC1=O										> 10		> 10		> 10			0.92	0.75	Active
CC(C)Cc1ccc([C@H](C)C(=O)N[C@H](C(=O)N[C@H]2CSCCNC(=O)/C=C/[C@H](C)NC2=O)C(C)C)cc1										> 10		> 10		> 10			1.07	0.74	Active
